Key:
Escherichia coli [1] = assay: Antibacterial activity against Escherichia coli ATCC 25922 assessed as zone of inhibition at 1000 ug/ml after 24 hrs by agar diffusion method; type: functional; settings: ATCC 25922, 24 h, read-out: IZ
Outline: (§1)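 Well diffusion on Mueller-Hinton agar seeded with 24 h old bacterial cultures. Test compounds were dissolved in DMSO at 1 and 0.5 mg/mL and added to labeled wells. Plates were incubated 24 h at 37 °C. The inhibition zone around each well was measured in mm. Triplicate experiments, standard deviation calculated.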

Escherichia coli [2] = assay: Antibacterial activity against Escherichia coli ATCC 25922 assessed as zone of inhibition at 500 ug/ml after 24 hrs by agar diffusion method; type: functional; settings: ATCC 25922, 24 h, read-out: IZ; outline: as §1
Staphylococcus aureus [3] = assay: Antibacterial activity against Staphylococcus aureus assessed as zone of inhibition at 1000 ug/ml after 24 hrs by agar diffusion method; type: functional; settings: read-out: IZ; outline: as §1
Staphylococcus aureus [4] = assay: Antibacterial activity against Staphylococcus aureus assessed as zone of inhibition at 500 ug/ml after 24 hrs by agar diffusion method; type: functional; settings: read-out: IZ; outline: as §1
Bacillus subtilis [5] = assay: Antibacterial activity against Bacillus subtilis assessed as zone of inhibition at 1000 ug/ml after 24 hrs by agar diffusion method; type: functional; settings: read-out: IZ; outline: as §1
Bacillus subtilis [6] = assay: Antibacterial activity against Bacillus subtilis assessed as zone of inhibition at 500 ug/ml after 24 hrs by agar diffusion method; type: functional; settings: read-out: IZ; outline: as §1
Salmonella typhimurium [7] = assay: Antibacterial activity against Salmonella Typhimurium assessed as zone of inhibition at 1000 ug/ml after 24 hrs by agar diffusion method; type: functional, Salmonella enterica subsp. enterica serovar Typhimurium; settings: Salmonella enterica, read-out: IZ; outline: as §1
Salmonella typhimurium [8] = assay: Antibacterial activity against Salmonella Typhimurium assessed as zone of inhibition at 500 ug/ml after 24 hrs by agar diffusion method; type: functional, Salmonella enterica subsp. enterica serovar Typhimurium; settings: Salmonella enterica, read-out: IZ; outline: as §1
Clostridium perfringens [9] = assay: Antibacterial activity against Clostridium perfringens assessed as zone of inhibition at 1000 ug/ml after 24 hrs by agar diffusion method; type: functional; settings: read-out: IZ
Outline: (§2)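 Well diffusion on Mueller-Hinton agar seeded with 24 h old cultures. Compounds dissolved in DMSO at 1 and 0.5 mg/mL and added to wells punched with a sterile cork borer, with a DMSO-only control. Plates incubated 24 h at 37 °C. Read-out was the inhibition zone in mm, run in triplicate, standard deviation calculated.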

Clostridium perfringens [10] = assay: Antibacterial activity against Clostridium perfringens assessed as zone of inhibition at 500 ug/ml after 24 hrs by agar diffusion method; type: functional; settings: read-out: IZ; outline: as §2
Pseudomonas aeruginosa [11] = assay: Antibacterial activity against Pseudomonas aeruginosa ATCC 27853 assessed as zone of inhibition at 1000 ug/ml after 24 hrs by agar diffusion method; type: functional; settings: ATCC 27853, 24 h, read-out: IZ; outline: as §1
Pseudomonas aeruginosa [12] = assay: Antibacterial activity against Pseudomonas aeruginosa ATCC 27853 assessed as zone of inhibition at 500 ug/ml after 24 hrs by agar diffusion method; type: functional; settings: ATCC 27853, 24 h, read-out: IZ; outline: as §1
Candida albicans [13] = assay: Antifungal activity against Candida albicans at 1000 ug/ml after 72 hrs by agar diffusion method by agar diffusion method; type: functional; settings: read-out: DIZ
Outline: (§3)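 Fungal spores were suspended in normal saline (one loopful in 3 mL) and lawned on agar plates. Wells were punched with a sterile cork borer and loaded with test compound in DMSO at the different concentrations. A DMSO solvent control was included. Petri dishes were prepared in triplicate and held at 25 °C for 72 h.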

Candida albicans [14] = assay: Antifungal activity against Candida albicans at 500 ug/ml after 72 hrs by agar diffusion method; type: functional; settings: read-out: DIZ; outline: as §3
Nannizzia gypsea [15] = assay: Antifungal activity against Microsporum gypseum at 1000 ug/ml after 72 hrs by agar diffusion method; type: functional; settings: read-out: DIZ; outline: as §3
Nannizzia gypsea [16] = assay: Antifungal activity against Microsporum gypseum at 500 ug/ml after 72 hrs by agar diffusion method; type: functional; settings: read-out: DIZ; outline: as §3
Aspergillus flavus [17] = assay: Antifungal activity against Aspergillus flavus at 1000 ug/ml after 72 hrs by agar diffusion method; type: functional; settings: read-out: DIZ; outline: as §3
Aspergillus flavus [18] = assay: Antifungal activity against Aspergillus flavus at 500 ug/ml after 72 hrs by agar diffusion method; type: functional; settings: read-out: DIZ; outline: as §3
Aspergillus niger [19] = assay: Antifungal activity against Aspergillus niger at 1000 ug/ml after 72 hrs by agar diffusion method; type: functional; settings: read-out: DIZ; outline: as §3
Aspergillus niger [20] = assay: Antifungal activity against Aspergillus niger at 500 ug/ml after 72 hrs by agar diffusion method; type: functional; settings: read-out: DIZ; outline: as §3
Trichophyton rubrum [21] = assay: Antifungal activity against Trichophyton rubrum at 1000 ug/ml after 72 hrs by agar diffusion method; type: functional; settings: read-out: DIZ; outline: as §3
Trichophyton rubrum [22] = assay: Antifungal activity against Trichophyton rubrum at 500 ug/ml after 72 hrs by agar diffusion method; type: functional; settings: read-out: DIZ; outline: as §3

| Structure (SMILES) | zone of inhibition at 1000 µg/mL (Escherichia coli [1]) | zone of inhibition at 500 µg/mL (Escherichia coli [2]) | zone of inhibition at 1000 µg/mL (Staphylococcus aureus [3]) | zone of inhibition at 500 µg/mL (Staphylococcus aureus [4]) | zone of inhibition at 1000 µg/mL (Bacillus subtilis [5]) | zone of inhibition at 500 µg/mL (Bacillus subtilis [6]) | zone of inhibition at 1000 µg/mL (Salmonella typhimurium [7]) | zone of inhibition at 500 µg/mL (Salmonella typhimurium [8]) | zone of inhibition at 1000 µg/mL (Clostridium perfringens [9]) | zone of inhibition at 500 µg/mL (Clostridium perfringens [10]) | zone of inhibition at 1000 µg/mL (Pseudomonas aeruginosa [11]) | zone of inhibition at 500 µg/mL (Pseudomonas aeruginosa [12]) | zone of inhibition at 1000 µg/mL (Candida albicans [13]) | zone of inhibition at 500 µg/mL (Candida albicans [14]) | zone of inhibition at 1000 µg/mL (Nannizzia gypsea [15]) | zone of inhibition at 500 µg/mL (Nannizzia gypsea [16]) | zone of inhibition at 1000 µg/mL (Aspergillus flavus [17]) | zone of inhibition at 500 µg/mL (Aspergillus flavus [18]) | zone of inhibition at 1000 µg/mL (Aspergillus niger [19]) | zone of inhibition at 500 µg/mL (Aspergillus niger [20]) | also measured |
| --- | --- | --- | --- | --- | --- | --- | --- | --- | --- | --- | --- | --- | --- | --- | --- | --- | --- | --- | --- | --- | --- |
| Cc1ccc(-c2n[nH]cc2-c2nc(-c3ccccc3)c(-c3ccccc3)[nH]2)cc1 | 14 mm | 8 mm | 7 mm | 6 mm | 8 mm | 7 mm | 6 mm | 5 mm | 6 mm | 5 mm | 6 mm | 4 mm | 10 mm | 9 mm | 3 mm | 2 mm | 10 mm | 9 mm | 10 mm | 9 mm | zone of inhibition at 1000 µg/mL (Trichophyton rubrum [21]): 12 mm; zone of inhibition at 500 µg/mL (Trichophyton rubrum [22]): 11 mm |
| Clc1cc(-c2n[nH]cc2-c2nc(-c3ccc(Br)cc3)c(-c3ccc(Br)cc3)[nH]2)c(Cl)s1 | 4 mm | 3 mm | 3 mm | 2 mm | 2 mm | 1 mm | 2 mm | 1 mm | 5 mm | 4 mm | 4 mm | 3 mm | 6 mm | 5 mm | 3 mm | 2 mm | 4 mm | 3 mm | 4 mm | 3 mm | zone of inhibition at 1000 µg/mL (Trichophyton rubrum [21]): 6 mm; zone of inhibition at 500 µg/mL (Trichophyton rubrum [22]): 5 mm |
| Clc1ccc(-c2n[nH]cc2-c2nc(-c3ccccc3)c(-c3ccccc3)[nH]2)c(Cl)c1 | 10 mm | 9 mm | 6 mm | 5 mm | 6 mm | 5 mm | 3 mm | 2 mm | 6 mm | 5 mm | 4 mm | 3 mm | 12 mm | 11 mm | 4 mm | 3 mm | 8 mm | 7 mm | 9 mm | 7 mm | zone of inhibition at 1000 µg/mL (Trichophyton rubrum [21]): 10 mm; zone of inhibition at 500 µg/mL (Trichophyton rubrum [22]): 8 mm |
| Clc1ccc(-c2n[nH]cc2-c2nc(-c3ccc(Br)cc3)c(-c3ccc(Br)cc3)[nH]2)c(Cl)c1 | 5 mm | 4 mm | 4 mm | 3 mm | 5 mm | 4 mm | 4 mm | 3 mm | 3 mm | 2 mm | 5 mm | 4 mm | 9 mm | 8 mm | 4 mm | 3 mm | 5 mm | 4 mm | 5 mm | 4 mm | zone of inhibition at 1000 µg/mL (Trichophyton rubrum [21]): 10 mm; zone of inhibition at 500 µg/mL (Trichophyton rubrum [22]): 9 mm |
| c1ccc(-c2ccc(-c3n[nH]cc3-c3nc(-c4ccccc4)c(-c4ccccc4)[nH]3)cc2)cc1 | 3 mm | 2 mm | 2 mm | 1 mm | 3 mm | 2 mm | 4 mm | 3 mm | 2 mm | 1 mm | 4 mm | 3 mm | 9 mm | 8 mm | 5 mm | 4 mm | 9 mm | 7 mm | 10 mm | 9 mm | zone of inhibition at 1000 µg/mL (Trichophyton rubrum [21]): 9 mm; zone of inhibition at 500 µg/mL (Trichophyton rubrum [22]): 8 mm |
| COC(=O)/C=C1/C(=O)NC(=S)N1/N=C/c1c[nH]nc1-c1ccc(Cl)cc1Cl | 8 mm | 7 mm | 6 mm | 5 mm | 8 mm | 7 mm | 4 mm | 3 mm | 7 mm | 6 mm | 7 mm | 6 mm | 7 mm | 6 mm | 7 mm | 6 mm | 12 mm | 11 mm | 6 mm | 5 mm | zone of inhibition at 1000 µg/mL (Trichophyton rubrum [21]): 10 mm; zone of inhibition at 500 µg/mL (Trichophyton rubrum [22]): 9 mm |
| Cc1ccc(-c2n[nH]cc2-c2nc(-c3ccc(Br)cc3)c(-c3ccc(Br)cc3)[nH]2)cc1 | 4 mm | 3 mm | 3 mm | 2 mm | 4 mm | 3 mm | 4 mm | 3 mm | 3 mm | 2 mm | 2 mm | 1 mm | 4 mm | 3 mm | 2 mm | 1 mm | 3 mm | 2 mm | 3 mm | 2 mm | zone of inhibition at 1000 µg/mL (Trichophyton rubrum [21]): 3 mm; zone of inhibition at 500 µg/mL (Trichophyton rubrum [22]): 2 mm |
| CN[C@@H]1[C@H](O[C@H]2[C@H](O[C@H]3[C@H](O)[C@@H](O)[C@H](N=C(N)N)[C@@H](O)[C@@H]3N=C(N)N)O[C@@H](C)[C@]2(O)C=O)O[C@@H](CO)[C@H](O)[C@H]1O [STREPTOMYCIN] | 16 mm | 10 mm | 15 mm | 10 mm | 21 mm | 11 mm | 18 mm | 17 mm | 17 mm | 16 mm | 13 mm | 9 mm |  |  |  |  |  |  |  |  |  |
| OC(Cn1cncn1)(Cn1cncn1)c1ccc(F)cc1F [FLUCONAZOLE] |  |  |  |  |  |  |  |  |  |  |  |  | 22 mm | 21 mm | 15 mm | 14 mm | 22 mm | 21 mm | 20 mm | 18 mm | zone of inhibition at 1000 µg/mL (Trichophyton rubrum [21]): 24 mm; zone of inhibition at 500 µg/mL (Trichophyton rubrum [22]): 22 mm |
